Experimental data taken from ChEMBL document CHEMBL2086311, “UDP made a highly promising stable, potent, and selective P2Y6-receptor agonist upon introduction of a boranophosphate moiety” (Bioorg Med Chem, 2012).
Activity calls are given as the source filed them. No cut-off for these calls is given here.

Experiments:
[1] = biological target: T1, NPP3 (ectonucleotide pyrophosphatase/phosphodiesterase family member 3) (Homo sapiens, UniProt O14638); assay: Hydrolytic stability of the compound assessed as human NPP3-mediated hydrolysis after 3 hrs by HPLC analysis; type: ADME; settings: human NPP3 enzyme, read-out: Activity
T1 sequence (O14638 whole entry): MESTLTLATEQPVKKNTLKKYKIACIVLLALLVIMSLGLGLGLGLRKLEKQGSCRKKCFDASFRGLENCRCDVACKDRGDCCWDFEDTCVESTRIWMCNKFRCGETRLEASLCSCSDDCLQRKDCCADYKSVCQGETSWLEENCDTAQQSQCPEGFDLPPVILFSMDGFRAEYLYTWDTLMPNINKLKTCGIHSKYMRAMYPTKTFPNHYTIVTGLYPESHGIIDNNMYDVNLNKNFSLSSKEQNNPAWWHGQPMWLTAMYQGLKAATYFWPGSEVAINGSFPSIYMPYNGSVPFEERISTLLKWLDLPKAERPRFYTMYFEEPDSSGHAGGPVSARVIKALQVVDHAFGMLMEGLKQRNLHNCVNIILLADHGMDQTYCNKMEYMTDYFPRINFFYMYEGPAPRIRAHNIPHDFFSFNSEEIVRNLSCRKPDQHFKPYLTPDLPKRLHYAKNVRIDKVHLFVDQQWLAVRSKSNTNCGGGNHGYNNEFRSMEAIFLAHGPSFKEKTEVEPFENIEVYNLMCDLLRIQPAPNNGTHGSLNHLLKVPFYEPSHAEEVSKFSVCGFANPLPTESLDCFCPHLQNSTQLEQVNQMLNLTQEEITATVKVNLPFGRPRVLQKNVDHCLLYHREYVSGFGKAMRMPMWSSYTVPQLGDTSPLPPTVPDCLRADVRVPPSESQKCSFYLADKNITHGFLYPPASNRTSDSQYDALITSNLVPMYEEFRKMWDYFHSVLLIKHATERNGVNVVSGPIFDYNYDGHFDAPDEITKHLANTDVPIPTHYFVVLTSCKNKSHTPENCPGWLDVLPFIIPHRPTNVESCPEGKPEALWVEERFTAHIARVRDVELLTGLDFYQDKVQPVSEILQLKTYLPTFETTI
Procedure, shortened: (§1)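 Human NPP1 (56.15 µg) or NPP3 (57.78 µg) extract was pre-incubated 3 min at 37 °C in 1 mM CaCl2, 200 mM NaCl, 10 mM KCl, 100 mM Tris pH 8.5. Reaction was started with 4 mM compound stock and stopped after 2 h (NPP1) or 3 h (NPP3) in ice-cold 1 M perchloric acid, then neutralized with KOH. HPLC measured the nucleoside monophosphate peak area minus a no-enzyme acid control. Mean ± S.D. of two experiments.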

[2] = test system: Serum; assay: Drug metabolism in human serum assessed as nucleoside 5'-monophosphate formation incubated up to 24 hrs by HPLC analysis; type: ADME, cell-free
Procedure, shortened: (§2)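 Samples held 0.1 mg compound with human blood serum (180 µL) and RPMI-1640 (540 µL) at 37 °C for 0–24 h. At each time point they were heated to 80 °C for 30 min, treated with CM Sephadex, centrifuged and chloroform-extracted. Analysis was reverse-phase HPLC on peak integrals. Degradation was taken relative to a no-serum control carried through the same workup, and half-lives came from the time course.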

[3] = test system: Serum; assay: Drug metabolism in human serum assessed as nucleoside formation incubated up to 24 hrs by HPLC analysis; type: ADME, cell-free; procedure, shortened: as §2
[4] = Half life in human serum by HPLC analysis; type: ADME, cell-free
Procedure, shortened: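 Compound (0.1 mg) incubated with human blood serum and RPMI-1640 medium at 37 °C for 0–24 h. Samples taken at 0.5–12 h intervals, heated to 80 °C for 30 min, treated with CM Sephadex and extracted with chloroform. Analysed by reverse-phase HPLC. Degradation from peak integration, corrected against a serum-free control given the same workup.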

[5] = biological target: T2, Ectonucleotide pyrophosphatase/phosphodiesterase family member 1 (Homo sapiens, UniProt P22413); assay: Hydrolytic stability of the compound assessed as human NPP1-mediated hydrolysis measuring 5-OMe-UMP formation after 2 hrs by HPLC analysis; type: ADME; parameters: scale not given: the % may be the effect or the level left; procedure, shortened: as §1
T2 sequence (P22413 whole entry): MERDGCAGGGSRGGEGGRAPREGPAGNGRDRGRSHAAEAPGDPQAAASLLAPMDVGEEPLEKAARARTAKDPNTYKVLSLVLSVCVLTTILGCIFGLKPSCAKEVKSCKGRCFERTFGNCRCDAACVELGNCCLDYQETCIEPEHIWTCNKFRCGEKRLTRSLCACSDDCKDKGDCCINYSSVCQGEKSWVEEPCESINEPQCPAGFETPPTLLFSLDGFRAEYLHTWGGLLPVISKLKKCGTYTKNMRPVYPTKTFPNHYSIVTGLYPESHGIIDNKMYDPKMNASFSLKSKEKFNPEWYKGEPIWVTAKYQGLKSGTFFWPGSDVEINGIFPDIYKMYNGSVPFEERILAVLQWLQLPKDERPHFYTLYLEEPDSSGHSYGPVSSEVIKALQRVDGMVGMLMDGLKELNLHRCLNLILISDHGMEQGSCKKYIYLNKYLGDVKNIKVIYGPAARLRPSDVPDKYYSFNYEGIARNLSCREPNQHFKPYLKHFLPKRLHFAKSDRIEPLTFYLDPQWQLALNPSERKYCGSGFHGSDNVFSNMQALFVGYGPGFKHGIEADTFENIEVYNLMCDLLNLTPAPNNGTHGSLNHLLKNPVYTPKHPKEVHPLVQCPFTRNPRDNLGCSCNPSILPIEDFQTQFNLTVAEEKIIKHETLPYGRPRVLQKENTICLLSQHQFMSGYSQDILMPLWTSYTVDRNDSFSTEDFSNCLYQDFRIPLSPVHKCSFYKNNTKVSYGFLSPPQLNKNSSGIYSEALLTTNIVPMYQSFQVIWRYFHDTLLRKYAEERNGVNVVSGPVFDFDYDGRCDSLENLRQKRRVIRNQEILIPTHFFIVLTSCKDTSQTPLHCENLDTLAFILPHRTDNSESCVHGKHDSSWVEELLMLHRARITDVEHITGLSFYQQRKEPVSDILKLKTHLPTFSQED

[6] = biological target: T3, P2Y purinoceptor 6 (Homo sapiens, UniProt Q15077); assay: Agonist activity at human GFP-tagged P2Y6 receptor expressed in human 1321N1 cells assessed as intracellular calcium mobilization by fura2/AM-based fluorescence spectrophotometry; type: functional, cell-based
Procedure, shortened: (§3)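 Human P2Y2, P2Y4 or P2Y6 receptors with GFP fusion, stably expressed in 1321N1 astrocytoma cells (no endogenous P2X/P2Y), selected with 0.5 mg/mL G418. Cells on coverslips at ~80% density were loaded with 2 µM fura 2/AM plus 0.02% pluronic acid in Na-HBS pH 7.4 for 30 min at 37 °C. Nucleotide was superfused at 37 °C, usually 10^-8 to ≥10^-5 M, sometimes to 10^-4 M. Read-out was 340/380 nm excitation ratio at 510 nm emission. Values are mean maximal amplitude ± SE.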

[7] = biological target: P2Y purinoceptor 4 (Homo sapiens, UniProt P51582); assay: Agonist activity at human GFP-tagged P2Y4 receptor expressed in human 1321N1 cells assessed as intracellular calcium mobilization up to 100 uM by fura2/AM-based fluorescence spectrophotometry; type: functional, cell-based; procedure, shortened: as §3
[8] = biological target: T3, P2Y purinoceptor 6; assay: Ratio of UDP EC50 to compound EC50 for human GFP-tagged P2Y6 receptor
Procedure, shortened: (§4)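 Human P2Y6 receptor-GFP construct stably expressed in 1321N1 astrocytoma cells (no endogenous P2X/P2Y). Cells loaded with 2 µM fura-2/AM plus 0.02% pluronic acid in Na-HBS (pH 7.4), 30 min, 37 °C. Superfused at 37 °C with nucleotide, usually 10^-8 M to at least 10^-5 M. [Ca2+]i read as 340/380 nm excitation ratio, emission 510 nm. EC50 from concentration–response curves.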

[9] = biological target: P2Y purinoceptor 2 (Homo sapiens) (UniProt P41231); assay: Agonist activity at human GFP-tagged P2Y2 receptor expressed in human 1321N1 cells assessed as intracellular calcium mobilization up to 100 uM by fura2/AM-based fluorescence spectrophotometry; type: functional, cell-based; procedure, shortened: as §3
[10] = Half life in KCl/HCl buffer by 31P-NMR analysis at pH 1.4; type: physicochemical
Procedure, shortened: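 Sodium salt dissolved in KCl/HCl buffer pH 1.4 containing D2O, held at 37 °C. 31P NMR spectra taken at 15 min, 1 h or 24 h intervals, about every 24 h in multi-day runs. Hydrolysis rate taken from change in integration of one starting-material phosphate signal over time, fit to a pseudo-first-order model.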

[11] = biological target: T3, P2Y purinoceptor 6; assay: Agonist activity at human P2Y6 receptor; type: functional; procedure, shortened: as §4

Chain of P2Y purinoceptor 2 (Homo sapiens) (P41231 whole entry): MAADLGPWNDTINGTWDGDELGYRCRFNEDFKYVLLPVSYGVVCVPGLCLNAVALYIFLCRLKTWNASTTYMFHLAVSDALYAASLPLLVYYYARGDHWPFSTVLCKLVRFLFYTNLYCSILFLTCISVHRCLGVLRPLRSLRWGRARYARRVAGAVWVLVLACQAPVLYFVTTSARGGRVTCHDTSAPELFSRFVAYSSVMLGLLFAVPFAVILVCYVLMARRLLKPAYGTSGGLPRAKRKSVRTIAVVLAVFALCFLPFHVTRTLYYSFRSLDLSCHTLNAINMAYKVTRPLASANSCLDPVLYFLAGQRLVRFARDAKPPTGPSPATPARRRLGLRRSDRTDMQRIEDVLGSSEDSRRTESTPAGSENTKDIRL
T3 sequence (Q15077 whole entry, the tested form may be a part): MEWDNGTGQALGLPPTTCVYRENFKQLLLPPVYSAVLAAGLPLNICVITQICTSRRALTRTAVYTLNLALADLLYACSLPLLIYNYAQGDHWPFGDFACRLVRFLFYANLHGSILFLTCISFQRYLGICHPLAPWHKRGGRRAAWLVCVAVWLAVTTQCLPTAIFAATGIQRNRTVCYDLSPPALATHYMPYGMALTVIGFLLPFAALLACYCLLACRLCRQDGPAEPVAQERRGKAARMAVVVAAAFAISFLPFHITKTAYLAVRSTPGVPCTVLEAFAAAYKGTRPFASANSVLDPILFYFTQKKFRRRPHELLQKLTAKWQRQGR
Chain of P2Y purinoceptor 4 (P51582 whole entry): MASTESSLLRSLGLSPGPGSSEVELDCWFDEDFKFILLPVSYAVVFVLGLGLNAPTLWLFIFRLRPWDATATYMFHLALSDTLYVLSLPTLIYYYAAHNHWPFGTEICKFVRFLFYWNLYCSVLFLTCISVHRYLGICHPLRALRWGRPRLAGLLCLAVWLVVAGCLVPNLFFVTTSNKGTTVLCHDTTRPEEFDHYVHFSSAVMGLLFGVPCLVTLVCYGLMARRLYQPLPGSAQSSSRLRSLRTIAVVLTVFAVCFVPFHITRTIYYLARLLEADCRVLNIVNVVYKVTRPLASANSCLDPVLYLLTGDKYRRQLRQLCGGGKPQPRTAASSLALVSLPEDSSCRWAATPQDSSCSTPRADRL

| SMILES | EC50 [6] | Activity [7] | Activity [9] | further results |
| --- | --- | --- | --- | --- |
| COc1cn([C@@H]2O[C@H](COP(=O)(O)OP(=O)(O)O)[C@@H](O)[C@H]2O)c(=O)[nH]c1=O | – | – | – | metabolised at 3 h [1]: 36%; Drug metabolism [2]: Active; Drug metabolism [3]: Active; half-life [4]: 11.9 h; Activity [5]: 49% |
| B[P@](=O)(OC[C@H]1O[C@@H](n2cc(OC)c(=O)[nH]c2=O)[C@H](O)[C@@H]1O)O[P@@](=O)(O)OP(=O)(O)O | 20.1 µM | – | – | – |
| B[P@@](=O)(OC[C@H]1O[C@@H](n2cc(OC)c(=O)[nH]c2=O)[C@H](O)[C@@H]1O)OP(=O)(O)O | – | inactive | inactive | Ratio EC50 [8]: 19 |
| B[P@](=O)(OC[C@H]1O[C@@H](n2cc(OC)c(=O)[nH]c2=O)[C@H](O)[C@@H]1O)OP(=O)(O)O | 4.3 µM | inactive | inactive | – |
| B[P@@](=O)(OC[C@H]1O[C@@H](n2ccc(=O)[nH]c2=O)[C@H](O)[C@@H]1O)OP(=O)(O)O | – | – | – | half-life [10]: 16.8 h; half-life [4]: 17 h |
| BP(=O)(OP(=O)(O)OC[C@H]1O[C@@H](n2cc(OC)c(=O)[nH]c2=O)[C@H](O)[C@@H]1O)OP(=O)(O)OC[C@H]1O[C@@H](n2cc(OC)c(=O)[nH]c2=O)[C@H](O)[C@@H]1O | 0.2 µM | inactive | inactive | – |
| COc1cn([C@@H]2O[C@H](COP(=O)(O)OP(=O)(O)OP(=O)(O)OC[C@H]3O[C@@H](n4cc(OC)c(=O)[nH]c4=O)[C@H](O)[C@@H]3O)[C@@H](O)[C@H]2O)c(=O)[nH]c1=O | > 10 µM | inactive | inactive | – |
| O=c1ccn([C@@H]2O[C@H](COP(=O)(O)OP(=O)(O)S)[C@@H](O)[C@H]2O)c(=O)[nH]1 (stereo partly drawn) | – | – | – | EC50 [11]: 0.028 µM |
| B[P@](=O)(OC[C@H]1O[C@@H](n2cc(OC)c(=O)[nH]c2=O)[C@H](O)[C@@H]1O)OP(=O)(O)OP(=O)(O)O | – | inactive | inactive | – |
